Experimental data reported in ChEMBL document CHEMBL1146995, “Aza-retinoids as novel retinoid X receptor-specific agonists” (Bioorg Med Chem Lett, 2006).

target: T1, Retinoic acid receptor RXR-beta (Homo sapiens, UniProt P28702); assay: Transactivation of RXRbeta in CV1 cells by cotransfection assay; format: functional, cell-based, CV-1; conditions: read-out: EC50
T1 sequence (P28702 whole entry): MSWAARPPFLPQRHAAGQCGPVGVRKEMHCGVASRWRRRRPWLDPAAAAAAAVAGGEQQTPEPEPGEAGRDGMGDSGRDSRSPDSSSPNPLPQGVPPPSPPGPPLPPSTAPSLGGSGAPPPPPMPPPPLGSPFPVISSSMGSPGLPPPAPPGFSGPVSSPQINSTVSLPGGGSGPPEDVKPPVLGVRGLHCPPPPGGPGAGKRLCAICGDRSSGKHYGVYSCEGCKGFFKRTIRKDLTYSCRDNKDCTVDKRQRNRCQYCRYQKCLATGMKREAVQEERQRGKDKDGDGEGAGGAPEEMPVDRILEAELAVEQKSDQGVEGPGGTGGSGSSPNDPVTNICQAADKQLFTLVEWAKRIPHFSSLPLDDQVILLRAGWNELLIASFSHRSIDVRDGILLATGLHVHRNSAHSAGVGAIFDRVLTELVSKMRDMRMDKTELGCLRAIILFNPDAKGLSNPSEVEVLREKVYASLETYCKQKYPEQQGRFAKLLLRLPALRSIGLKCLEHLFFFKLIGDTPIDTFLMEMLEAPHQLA
Summary of the method: (§1)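 EC50 taken from a full dose–response curve. Retinoid activity was normalized to the response to ATRA (all-trans retinoic acid). Potency (EC50) is the retinoid concentration that gives 50% of the maximal observed response.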

In order of falling EC50:
1. CC(/C=C/[C@H]1CCCN1c1ccc2c(c1)C(C)(C)CCC2(C)C)=C\C(=O)O  1290 nM
2. CCN(C/C=C/C(C)=C/C(=O)O)c1ccc2c(c1)C(C)(C)CCC2(C)C  239 nM
3. CCN(C/C=C/C(C)=C/C(=O)O)c1cc(C(C)(C)C)cc(C(C)(C)C)c1  235 nM
4. CC(/C=C/CN(c1cc(C(C)(C)C)cc2c1CCC2(C)C)C(C)C)=C\C(=O)O  216 nM
5. CC(/C=C/[C@@H]1CCCN1c1ccc2c(c1)C(C)(C)CCC2(C)C)=C\C(=O)O  161 nM
6. CCCN(C(=O)/C=C/C(C)=C/C(=O)O)c1cc(C(C)(C)C)cc(C(C)(C)C)c1  151 nM
7. CCN(C/C=C/C(C)=C/C(=O)O)c1cc2c(cc1C)C(C)(C)CCC2(C)C  117 nM
8. CC(/C=C/CN(CC1CC1)c1cc(C(C)(C)C)cc2c1CCC2(C)C)=C\C(=O)O  98 nM
9. CC(/C=C/CN(C)c1cc(C(C)(C)C)cc(C(C)(C)C)c1)=C\C(=O)O  95 nM
10. CCCN(C/C=C/C(C)=C/C(=O)O)c1cc(C(C)(C)C)cc(C(C)(C)C)c1  69 nM
11. CCCN(C/C=C/C(C)=C/C(=O)O)c1cc(C(C)(C)C)cc2c1CCC2(C)C  21 nM

target: T2, Retinoic acid receptor RXR-alpha (Homo sapiens, UniProt P19793); assay: Binding affinity to RXRalpha; conditions: read-out: Ki
T2 sequence (P19793 whole entry): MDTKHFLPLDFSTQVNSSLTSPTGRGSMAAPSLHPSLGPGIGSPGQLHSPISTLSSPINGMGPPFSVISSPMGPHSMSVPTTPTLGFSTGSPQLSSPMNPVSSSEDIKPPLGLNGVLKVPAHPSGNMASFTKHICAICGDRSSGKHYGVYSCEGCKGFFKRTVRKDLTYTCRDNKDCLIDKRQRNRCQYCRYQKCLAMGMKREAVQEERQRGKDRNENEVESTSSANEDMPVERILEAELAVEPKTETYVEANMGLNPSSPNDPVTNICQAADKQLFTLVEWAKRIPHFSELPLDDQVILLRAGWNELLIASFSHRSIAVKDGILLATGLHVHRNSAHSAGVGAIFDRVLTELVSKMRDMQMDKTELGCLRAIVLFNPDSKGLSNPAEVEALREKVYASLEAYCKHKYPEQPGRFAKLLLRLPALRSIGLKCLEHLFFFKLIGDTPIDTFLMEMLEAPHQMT

In order of rising Ki:
1. CCCN(C/C=C/C(C)=C/C(=O)O)c1cc(C(C)(C)C)cc2c1CCC2(C)C  8 nM
2. CCCN(C/C=C/C(C)=C/C(=O)O)c1cc(C(C)(C)C)cc(C(C)(C)C)c1  17 nM
3. CC(/C=C/[C@@H]1CCCN1c1ccc2c(c1)C(C)(C)CCC2(C)C)=C\C(=O)O  21 nM
4. CCN(C/C=C/C(C)=C/C(=O)O)c1cc(C(C)(C)C)cc(C(C)(C)C)c1  31 nM
5. CC(/C=C/CN(C)c1cc(C(C)(C)C)cc(C(C)(C)C)c1)=C\C(=O)O  37 nM
6. CCN(C/C=C/C(C)=C/C(=O)O)c1cc2c(cc1C)C(C)(C)CCC2(C)C  42 nM
7. CC(/C=C/CN(CC1CC1)c1cc(C(C)(C)C)cc2c1CCC2(C)C)=C\C(=O)O  63 nM
8. CC(/C=C/CN(c1cc(C(C)(C)C)cc2c1CCC2(C)C)C(C)C)=C\C(=O)O  67 nM
9. CC(/C=C/[C@H]1CCCN1c1ccc2c(c1)C(C)(C)CCC2(C)C)=C\C(=O)O  103 nM
10. CCN(C/C=C/C(C)=C/C(=O)O)c1ccc2c(c1)C(C)(C)CCC2(C)C  103 nM
11. CCCN(C(=O)/C=C/C(C)=C/C(=O)O)c1cc(C(C)(C)C)cc(C(C)(C)C)c1  644 nM

target: T2, Retinoic acid receptor RXR-alpha; assay: Transactivation of RXRalpha in CV1 cells by cotransfection assay; format: functional, cell-based, CV-1; conditions: cv-1; summary of the method: as §1

In the case of `CC(/C=C/[C@H]1CCCN1c1ccc2c(c1)C(C)(C)CCC2(C)C)=C\C(=O)O`, the EC50 is reported as “Not Active”.

same assay, conditions: read-out: EC50

In order of rising EC50:
1. CCCN(C/C=C/C(C)=C/C(=O)O)c1cc(C(C)(C)C)cc2c1CCC2(C)C  22 nM
2. CCN(C/C=C/C(C)=C/C(=O)O)c1cc2c(cc1C)C(C)(C)CCC2(C)C  64 nM
3. CCCN(C/C=C/C(C)=C/C(=O)O)c1cc(C(C)(C)C)cc(C(C)(C)C)c1  99 nM
4. CC(/C=C/CN(CC1CC1)c1cc(C(C)(C)C)cc2c1CCC2(C)C)=C\C(=O)O  123 nM
5. CC(/C=C/[C@@H]1CCCN1c1ccc2c(c1)C(C)(C)CCC2(C)C)=C\C(=O)O  179 nM
6. CCN(C/C=C/C(C)=C/C(=O)O)c1ccc2c(c1)C(C)(C)CCC2(C)C  216 nM
7. CCN(C/C=C/C(C)=C/C(=O)O)c1cc(C(C)(C)C)cc(C(C)(C)C)c1  221 nM
8. CC(/C=C/CN(c1cc(C(C)(C)C)cc2c1CCC2(C)C)C(C)C)=C\C(=O)O  252 nM
9. CC(/C=C/CN(C)c1cc(C(C)(C)C)cc(C(C)(C)C)c1)=C\C(=O)O  378 nM
10. CCCN(C(=O)/C=C/C(C)=C/C(=O)O)c1cc(C(C)(C)C)cc(C(C)(C)C)c1  1000 nM

target: T3, Retinoic acid receptor RXR-gamma (Homo sapiens, UniProt P48443); assay: Binding affinity to RXRgamma; conditions: read-out: Ki
T3 sequence (P48443 whole entry): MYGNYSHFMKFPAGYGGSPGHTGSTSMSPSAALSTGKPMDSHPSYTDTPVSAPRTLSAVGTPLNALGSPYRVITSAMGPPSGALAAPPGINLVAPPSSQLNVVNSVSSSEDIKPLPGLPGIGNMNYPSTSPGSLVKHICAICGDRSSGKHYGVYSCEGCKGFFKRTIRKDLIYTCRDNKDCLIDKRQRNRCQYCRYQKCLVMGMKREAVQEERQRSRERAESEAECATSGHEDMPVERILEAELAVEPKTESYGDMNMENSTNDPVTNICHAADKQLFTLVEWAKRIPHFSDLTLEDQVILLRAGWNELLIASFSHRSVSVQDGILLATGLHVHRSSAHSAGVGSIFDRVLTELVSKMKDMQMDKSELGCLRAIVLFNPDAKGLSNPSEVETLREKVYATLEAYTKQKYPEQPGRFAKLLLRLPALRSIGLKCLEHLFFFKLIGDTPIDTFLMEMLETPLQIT

In order of rising Ki:
1. CCCN(C/C=C/C(C)=C/C(=O)O)c1cc(C(C)(C)C)cc2c1CCC2(C)C  10 nM
2. CCN(C/C=C/C(C)=C/C(=O)O)c1cc(C(C)(C)C)cc(C(C)(C)C)c1  35 nM
3. CCCN(C/C=C/C(C)=C/C(=O)O)c1cc(C(C)(C)C)cc(C(C)(C)C)c1  38 nM
4. CCN(C/C=C/C(C)=C/C(=O)O)c1cc2c(cc1C)C(C)(C)CCC2(C)C  99 nM
5. CC(/C=C/[C@@H]1CCCN1c1ccc2c(c1)C(C)(C)CCC2(C)C)=C\C(=O)O  100 nM
6. CC(/C=C/CN(c1cc(C(C)(C)C)cc2c1CCC2(C)C)C(C)C)=C\C(=O)O  121 nM
7. CC(/C=C/CN(C)c1cc(C(C)(C)C)cc(C(C)(C)C)c1)=C\C(=O)O  131 nM
8. CC(/C=C/CN(CC1CC1)c1cc(C(C)(C)C)cc2c1CCC2(C)C)=C\C(=O)O  150 nM
9. CCN(C/C=C/C(C)=C/C(=O)O)c1ccc2c(c1)C(C)(C)CCC2(C)C  162 nM
10. CC(/C=C/[C@H]1CCCN1c1ccc2c(c1)C(C)(C)CCC2(C)C)=C\C(=O)O  202 nM
11. CCCN(C(=O)/C=C/C(C)=C/C(=O)O)c1cc(C(C)(C)C)cc(C(C)(C)C)c1  299 nM

target: T1, Retinoic acid receptor RXR-beta; assay: Binding affinity to RXRbeta; conditions: read-out: Ki

In order of falling Ki:
1. CCCN(C(=O)/C=C/C(C)=C/C(=O)O)c1cc(C(C)(C)C)cc(C(C)(C)C)c1  605 nM
2. CC(/C=C/CN(c1cc(C(C)(C)C)cc2c1CCC2(C)C)C(C)C)=C\C(=O)O  301 nM
3. CC(/C=C/[C@H]1CCCN1c1ccc2c(c1)C(C)(C)CCC2(C)C)=C\C(=O)O  188 nM
4. CCN(C/C=C/C(C)=C/C(=O)O)c1ccc2c(c1)C(C)(C)CCC2(C)C  185 nM
5. CCN(C/C=C/C(C)=C/C(=O)O)c1cc2c(cc1C)C(C)(C)CCC2(C)C  152 nM
6. CC(/C=C/CN(CC1CC1)c1cc(C(C)(C)C)cc2c1CCC2(C)C)=C\C(=O)O  105 nM
7. CC(/C=C/CN(C)c1cc(C(C)(C)C)cc(C(C)(C)C)c1)=C\C(=O)O  88 nM
8. CC(/C=C/[C@@H]1CCCN1c1ccc2c(c1)C(C)(C)CCC2(C)C)=C\C(=O)O  63 nM
9. CCCN(C/C=C/C(C)=C/C(=O)O)c1cc(C(C)(C)C)cc(C(C)(C)C)c1  34 nM
10. CCN(C/C=C/C(C)=C/C(=O)O)c1cc(C(C)(C)C)cc(C(C)(C)C)c1  24 nM
11. CCCN(C/C=C/C(C)=C/C(=O)O)c1cc(C(C)(C)C)cc2c1CCC2(C)C  12 nM

target: T3, Retinoic acid receptor RXR-gamma; assay: Transactivation of RXRgamma in CV1 cells by cotransfection assay; format: functional, cell-based, CV-1; conditions: read-out: EC50; summary of the method: as §1

In order of rising EC50:
1. CCCN(C/C=C/C(C)=C/C(=O)O)c1cc(C(C)(C)C)cc2c1CCC2(C)C  19 nM
2. CCCN(C/C=C/C(C)=C/C(=O)O)c1cc(C(C)(C)C)cc(C(C)(C)C)c1  63 nM
3. CC(/C=C/CN(CC1CC1)c1cc(C(C)(C)C)cc2c1CCC2(C)C)=C\C(=O)O  100 nM
4. CCN(C/C=C/C(C)=C/C(=O)O)c1cc2c(cc1C)C(C)(C)CCC2(C)C  125 nM
5. CCN(C/C=C/C(C)=C/C(=O)O)c1ccc2c(c1)C(C)(C)CCC2(C)C  128 nM
6. CC(/C=C/[C@@H]1CCCN1c1ccc2c(c1)C(C)(C)CCC2(C)C)=C\C(=O)O  147 nM
7. CCN(C/C=C/C(C)=C/C(=O)O)c1cc(C(C)(C)C)cc(C(C)(C)C)c1  231 nM
8. CC(/C=C/CN(c1cc(C(C)(C)C)cc2c1CCC2(C)C)C(C)C)=C\C(=O)O  262 nM
9. CC(/C=C/CN(C)c1cc(C(C)(C)C)cc(C(C)(C)C)c1)=C\C(=O)O  322 nM
10. CCCN(C(=O)/C=C/C(C)=C/C(=O)O)c1cc(C(C)(C)C)cc(C(C)(C)C)c1  669 nM
11. CC(/C=C/[C@H]1CCCN1c1ccc2c(c1)C(C)(C)CCC2(C)C)=C\C(=O)O  1260 nM
